GASC1 inh = inhibitors of GASC-1 (KDM4C) histone demethylase, primary screen, biochemical, single concentration HTS; GST-KDM4C 2-372, H3K9me3 peptide, LANCE TR-FRET; 0.15% of 96,000 active; inhibition, % at 12.5 µM; Lysine-specific demethylase 4C (Homo sapiens), Q9H3R0;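 active means mean replicate inhibition above about 25%, with at least 55% of replicates also reaching it, limit read from the data, passing the limit was not always enough; inconclusive means only one of those two conditions met; inactive means neither condition met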
Target sequence (Q9H3R0 2-372 limits assumed): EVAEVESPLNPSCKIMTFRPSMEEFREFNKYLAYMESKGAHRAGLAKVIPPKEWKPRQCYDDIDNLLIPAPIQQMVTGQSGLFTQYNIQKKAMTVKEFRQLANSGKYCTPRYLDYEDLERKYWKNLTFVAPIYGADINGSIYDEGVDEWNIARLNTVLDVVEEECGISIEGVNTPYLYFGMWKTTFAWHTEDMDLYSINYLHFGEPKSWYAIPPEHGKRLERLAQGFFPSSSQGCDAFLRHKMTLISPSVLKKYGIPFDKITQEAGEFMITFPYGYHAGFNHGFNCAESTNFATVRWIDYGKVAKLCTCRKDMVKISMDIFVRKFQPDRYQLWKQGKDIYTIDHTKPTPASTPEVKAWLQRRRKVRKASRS
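Material: GST-tagged GASC-1 (JMJD2C) catalytic fragment, aa 2-372 / Quantity: enzyme final amount 10 nM / Medium: HEPES buffer, pH 7.5, plus ascorbate / Doses: one test concentration per compound / Incubation: 30 min reaction, 60 min detection, RT / Measured by: LANCE TR-FRET / Read-out: inhibition from TR-FRET ratio decrease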
IDH1 R132H inh = inhibitors of IDH1 R132H reductase, primary screen, biochemical, plate reader, single point. inhibition, % at 10 µM. diaphorase/resazurin fluorescence, 60 min. 0.18% of 70,000 active; in the data active means inhibition above about 34%; inconclusive means no clear call, values can overlap the other calls; inactive means below about 11%;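 further: 0% = DMSO and 100% = no enzyme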
Target sequence (O75874 whole entry R132H): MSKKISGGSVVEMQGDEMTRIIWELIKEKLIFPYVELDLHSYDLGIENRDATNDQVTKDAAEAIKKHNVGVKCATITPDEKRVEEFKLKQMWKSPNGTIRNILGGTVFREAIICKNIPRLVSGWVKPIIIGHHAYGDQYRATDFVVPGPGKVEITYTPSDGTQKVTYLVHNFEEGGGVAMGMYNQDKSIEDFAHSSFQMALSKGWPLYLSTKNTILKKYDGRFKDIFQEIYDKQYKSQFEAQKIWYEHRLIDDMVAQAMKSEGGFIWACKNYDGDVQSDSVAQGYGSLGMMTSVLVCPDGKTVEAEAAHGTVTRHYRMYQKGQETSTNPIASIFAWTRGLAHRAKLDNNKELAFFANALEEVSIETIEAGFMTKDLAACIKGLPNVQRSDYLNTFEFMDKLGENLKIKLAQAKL
T cruzi growth-1 = T. cruzi intracellular proliferation inhibitors, primary screen, cell-based, beta-gal Tulahuen parasites, NIH3T3 host, luminescence; T. cruzi beta-gal in NIH3T3, GalScreen luminescence, 90 h; inhibition, % at 8.34 µM; 5.9% of 77,000 active; AID 624255, 2012;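 active means mean inhibition above about 93%, with at least 55% of replicates each passing it, limit read from the data, passing the limit was not always enough; inconclusive means only one of those two conditions holds; inactive means neither condition holds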
T cruzi growth-2 = T. cruzi intracellular proliferation inhibitors, confirmation, cell-based, NIH3T3 host, beta-gal parasite, luminescence, cherry-pick; T. cruzi beta-gal in NIH3T3, GalScreen luminescence, 90 h; 72% of 5,600 active; shares compounds with T cruzi growth-1; AID 651739, 2012; inhibition, % at 8.35 µM;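 active means mean replicate inhibition above about 95% and at least 55% of replicates individually reaching it, limit read from the data; inconclusive means only one of the two criteria is met; inactive means neither criterion is met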
T cruzi growth-3 = inhibitors of intracellular T. cruzi replication, confirmation, NIH3T3 host cells, beta-gal parasites, cherry-pick, set 2 | inhibition, % at 2.09 µM | T. cruzi beta-gal in NIH3T3, GalScreen luminescence, 90 h | 21% of 5,600 active | shares compounds with T cruzi growth-1;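 active means mean inhibition above about 95%, with at least 55% of replicates also reaching it, limit read from the data; inconclusive means meets just one of the two conditions; inactive means meets neither condition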;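 further: plate controls were neutral control median for no effect and positive control median for full effect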
3T3 cytotox = cytotoxicity in mouse NIH/3T3 fibroblasts, confirmation, cytotoxicity control for T. cruzi proliferation inhibitor project, cell-based, cherry-pick, single point; shares compounds with T cruzi growth-1; NIH/3T3 viability, CellTiter-Glo ATP luminescence, 90 h; cytotoxicity (signal decrease), % at 8.35 µM; 14% of 5,600 active; AID 651742, 2012;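 active means mean signal decrease across replicates above about 35% based on untreated-well scatter, with enough replicates individually passing, limit read from the data; inconclusive means no rule stated though some were filed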;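 further: 0% = median of neutral control wells and 100% = median of positive control wells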
NIH3T3 tox 2 = NIH/3T3 fibroblast cytotoxicity, confirmation, cytotoxicity control, cell-based, cherry-pick, single point, set 2 | shares compounds with T cruzi growth-1 | NIH/3T3 viability, CellTiter-Glo ATP luminescence, 90 h | inhibition, % at 24.9 µM | 56% of 5,600 active | AID 651744, 2012;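 active means mean loss of cell viability signal at or above a set limit, and enough replicates individually reaching it; inconclusive means meets only the mean limit or only the replicate share; inactive means meets neither condition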;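 further: 0% = median of neutral control wells and 100% = median of positive control wells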
* = called active by the depositor; ? = inconclusive; nt = not tested or not shown; ! = not active in a repeat. The full list was thinned out, with hits kept by preference.

SMILES | GASC1 inh | IDH1 R132H inh | T cruzi growth-1 | T cruzi growth-2 | T cruzi growth-3 | 3T3 cytotox | NIH3T3 tox 2
O=S(=O)(Cc1ccccc1)N1CCCCN2[C@H](CO)[C@H](c3ccc(-c4ccccc4)cc3)[C@@H]2C1 | 0 | nt | 104* | 108* | 30 | -4 | 84*
COc1ccc(N(CC(=O)Nc2ccccc2Br)S(C)(=O)=O)cc1OC | nt | 1 | nt | nt | nt | nt | nt
C[C@@H]1CN([C@H](C)CO)C(=O)c2cc(NS(=O)(=O)c3cccs3)ccc2O[C@@H](C)CCCCO[C@@H]1CN(C)Cc1ccc(C(F)(F)F)cc1 | 0 | nt | 98* | 92 | 114* | -6 | 54*
CC1CCc2c(sc3ncnc(SCCO)c23)C1 (centres undefined) | nt | 0 | nt | nt | nt | nt | nt
CCCC#Cc1ccc2c(c1)O[C@@H](CN(C)Cc1cncnc1)[C@@H](C)CN([C@@H](C)CO)S2(=O)=O | -1 | 0 | 44 | nt | nt | nt | nt
CCn1c(SCC(=O)Nc2cccc(F)c2)nnc1-c1ccc(OC)cc1 | nt | 0 | nt | nt | nt | nt | nt
Cc1nc(-c2c(C(=O)NN)noc2C)cs1 | nt | 0 | nt | nt | nt | nt | nt
C[C@@H]1CCCCO[C@H](CN(C)S(=O)(=O)c2ccc(Cl)cc2)[C@H](C)CN([C@H](C)CO)C(=O)c2cc(NC(=O)C3CCCCC3)ccc2O1 | 18 | 1 | 110* | 101* | 108* | -12 | 8
COC(=O)c1ccccc1NC(=O)COc1cc(C)c(Br)cc1C | nt | 0 | nt | nt | nt | nt | nt
O=C(CSc1nnc2ccc3ccccc3n12)Nc1nsc(-c2ccc(Cl)cc2)n1 | nt | 0 | nt | nt | nt | nt | nt
Cc1ccc(S(=O)(=O)Nc2ccc3c(c2)C(=O)N([C@H](C)CO)C[C@H](C)[C@H](CN(C)S(=O)(=O)c2ccc(F)cc2)OCCCC[C@H](C)O3)cc1 | -1 | nt | 120* | 103* | 107* | -12 | 16
CCOc1ccc(NC(=O)CSc2ncccn2)cc1 | nt | 0 | nt | nt | nt | nt | nt
COCC(=O)N(C)C[C@H]1Oc2ncc(C#Cc3cccnc3)cc2C(=O)N([C@@H](C)CO)C[C@@H]1C | 7 | 1 | 56 | nt | nt | nt | nt
Cc1ccc(-c2ccc3c(c2)O[C@H](CN(C)C(=O)Nc2ccc(F)cc2)[C@@H](C)CN([C@H](C)CO)S3(=O)=O)cc1 | 2 | 0 | 16 | nt | nt | nt | nt
Cc1ccc(S(=O)(=O)N(C)C[C@H]2Oc3cc(Br)ccc3S(=O)(=O)N([C@H](C)CO)C[C@@H]2C)cc1 | -1 | 2 | 110* | 107* | 81 | 33 | 61*
CC(C)CC#Cc1ccc2c(c1)O[C@@H](CN(C)C(=O)C1CCOCC1)[C@@H](C)CN([C@H](C)CO)S2(=O)=O | -3 | -4 | 84 | nt | nt | nt | nt
Cc1cc(C(F)(F)F)nc(SCC(=O)N2c3ccccc3Sc3ccccc32)n1 | nt | 0 | nt | nt | nt | nt | nt
COc1ccc(NC(=O)CCCC(=O)O)cc1 | nt | 0 | nt | nt | nt | nt | nt
O=C(C1CCOCC1)N1CC[C@H]2[C@H](CO)Nc3ccc(-c4cccc(F)c4)cc3[C@H]21 | -1 | nt | 72 | nt | nt | nt | nt
O=C(Nc1cccc(F)c1)N1CCCCN2[C@H](CO)[C@@H](c3ccc(C#CC4CC4)cc3)[C@@H]2C1 | -3 | nt | 110* | 106* | 104* | 23 | 104*
O=C(CN1C(=O)c2ccccc2C1=O)Oc1ccc(C(=O)Nc2ccccc2)cc1 | nt | 1 | nt | nt | nt | nt | nt
Cc1ccc(S(=O)(=O)N(C)C[C@@H]2OCCCC[C@@H](C)Oc3ccc(NS(=O)(=O)c4ccccc4)cc3C(=O)N([C@@H](C)CO)C[C@H]2C)cc1 | 0 | nt | 52 | nt | nt | nt | nt
N#Cc1c(NC(=O)CN2CCN(Cc3ccccc3)CC2)sc2c1CCCC2 | nt | 0 | nt | nt | nt | nt | nt
NNC(=O)C1C2CCCCC21 (centres undefined) | nt | 1 | nt | nt | nt | nt | nt
Cc1ccc(S(=O)(=O)N(C)CC(=O)Nc2ccccc2Br)cc1 | nt | -1 | nt | nt | nt | nt | nt
SMILES | GASC1 inh | IDH1 R132H inh | T cruzi growth-1 | T cruzi growth-2 | T cruzi growth-3 | 3T3 cytotox | NIH3T3 tox 2
C[C@H](CO)N1C[C@H](C)[C@@H](CN(C)C(=O)C2CCC2)Oc2cc(C#CCN(C)C)ccc2S1(=O)=O | 2 | 1 | 106* | 99* | 93 | 19 | 8
C[C@@H]1CN([C@@H](C)CO)C(=O)c2cc(C3=CCCC3)cnc2O[C@H]1CN(C)C(=O)Nc1ccc(C(F)(F)F)cc1 | 2 | 2 | 99* | 102* | 56 | 21 | 6
C[C@@H]1CN([C@@H](C)CO)S(=O)(=O)c2ccc(C3=CCCCC3)cc2O[C@@H]1CN(C)Cc1ccncc1 | -1 | nt | 102* | 99* | 92 | ? | 78*
Cc1ccc(S(=O)(=O)N(C)C[C@H]2Oc3cc(C4=CCCC4)ccc3S(=O)(=O)N([C@@H](C)CO)C[C@@H]2C)cc1 | 0 | 0 | nt | nt | nt | nt | nt
C[C@@H]1CN([C@@H](C)CO)S(=O)(=O)c2ccc(C3=CCCCC3)cc2O[C@H]1CN(C)C(=O)c1ccc(F)cc1 | -2 | nt | ? | 102* | 51 | 54* | 26*
COc1ccc(C#Cc2cnc3c(c2)C(=O)N([C@H](C)CO)C[C@@H](C)[C@H](CN(C)C)O3)cc1 | -1 | 0 | 44 | nt | nt | nt | nt
CCS(=O)(=O)N1CCCCN2[C@H](CO)[C@H](c3ccc(-c4ccc(C#N)cc4)cc3)[C@H]2C1 | -3 | nt | 114* | 96* | 53 | 5 | 52*
C[C@H](CO)N1C[C@H](C)[C@@H](CN(C)CC2CCCC2)Oc2cc(C3=CCCCC3)ccc2S1(=O)=O | -2 | 0 | 106* | 97* | 77 | 13 | 103*
CC(=O)c1ccc(NC(=O)CSc2nc(C)cc(C)c2C#N)cc1 | nt | 0 | nt | nt | nt | nt | nt
CCN(CC)CCSc1nnc2c3ccccc3n(CC)c2n1 | nt | 0 | nt | nt | nt | nt | nt
Cc1ccc(S(=O)(=O)N(C)C[C@H]2Oc3c(NC(=O)Nc4cccc5ccccc45)cccc3C(=O)N([C@H](C)CO)C[C@H]2C)cc1 | 7 | -1 | nt | nt | nt | nt | nt
O=C(Cn1c(=O)oc2ccccc21)Nc1cccc([N+](=O)[O-])c1 | nt | 2 | nt | nt | nt | nt | nt
O=C(C[C@@H]1C[C@@H]2c3cc(NC(=O)CC4CC4)ccc3O[C@@H]2[C@H](CO)O1)NCCN1CCCCC1 | 2 | 0 | -123 | nt | nt | nt | nt
COc1ccc(C#Cc2ccc3c(c2)O[C@@H](CN(C)C(=O)Nc2cccc(OC)c2)[C@@H](C)CN([C@@H](C)CO)S3(=O)=O)cc1 | -7 | nt | ? | 105* | 108* | 37* | 34*
Cc1ccc(S(=O)(=O)Nc2ccc3c(c2)C(=O)N([C@H](C)CO)C[C@H](C)[C@H](CN(C)C(=O)C2CCCCC2)OCCCC[C@H](C)O3)cc1 | 0 | 0 | 84 | nt | nt | nt | nt
Cc1nnsc1C(=O)NCc1c(Cl)cccc1Sc1ccc(Cl)cc1 | nt | 1 | nt | nt | nt | nt | nt
